Assay results published in ChEMBL document CHEMBL1781935, “Amberlite-IRA-402 (OH) ion exchange resin mediated synthesis of indolizines, pyrrolo [1,2-a] quinolines and isoquinolines: antibacterial and antifungal evaluation of the products” (2011).
Converted amounts (≈) assume the structure as drawn. The source made the active and inactive calls. The rule behind the calls is not given here.

Assays:
[1] = test system: Vibrio cholerae; assay: Antibacterial activity against Vibrio cholerae isolate 7201 at 10 to 80 ug/ml after overnight incubation by broth dilution method; type: functional, organism-based
[2] = test system: Shigella dysenteriae; assay: Antibacterial activity against Shigella dysenteriae isolate 3 at 10 to 80 ug/ml after overnight incubation by broth dilution method; type: functional, organism-based
[3] = test system: Escherichia coli; assay: Antibacterial activity against Escherichia coli ATCC 25938 at 10 to 80 ug/ml after overnight incubation by broth dilution method; type: functional, organism-based
Outline: (§1)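 Bactericidal testing with double-fold drug dilutions in Mueller-Hinton broth. Tubes inoculated with 1 ml suspension (2 × 10^6 cfu/ml) and shaken at 200 rpm at 37 °C for 24 h. Drug was added at mid-logarithmic growth. Viable colony counts were taken from 1.0 ml aliquots plated on nutrient agar.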

[4] = test system: Pseudomonas aeruginosa; assay: Antibacterial activity against Pseudomonas aeruginosa ATCC 27853 at 10 to 80 ug/ml after overnight incubation by broth dilution method; type: functional, organism-based; outline: as §1
[5] = test system: Escherichia coli; assay: Antibacterial activity against Escherichia coli ATCC 25938 at 1 to 1000 ug/ml after overnight incubation by disc diffusion method; type: functional
Outline: (§2)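 Disc diffusion on Mueller-Hinton agar. Plates seeded with 0.1 ml bacterial suspension (2 × 10^6 cfu/ml). Sterile 6 mm paper discs were impregnated with compound solutions at 1–1000 µg/ml and incubated at 37 °C overnight. Read-out was the diameter of the clear inhibition zone. Stocks were 1 mg/ml in 4% Tween 80 or 4% propylene glycol.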

[6] = test system: Klebsiella pneumoniae; assay: Antibacterial activity against Klebsiella pneumoniae isolate J/1/4 at 1 to 1000 ug/ml after overnight incubation by disc diffusion method; type: functional; outline: as §2
[7] = test system: Staphylococcus aureus; assay: Antibacterial activity against Staphylococcus aureus ATCC 25923 at 1 to 1000 ug/ml after overnight incubation by disc diffusion method; type: functional; outline: as §2
[8] = test system: Pseudomonas aeruginosa; assay: Antibacterial activity against Pseudomonas aeruginosa ATCC 27853 at 1 to 1000 ug/ml after overnight incubation by disc diffusion method; type: functional; outline: as §2
[9] = test system: Vibrio cholerae; assay: Antibacterial activity against Vibrio cholerae isolate 7201 at 1 to 1000 ug/ml after overnight incubation by disc diffusion method; type: functional
[10] = test system: Vibrio cholerae; assay: Antibacterial activity against Vibrio cholerae isolate 720 at 1 to 1000 ug/ml after overnight incubation by disc diffusion method; type: functional
[11] = test system: Bacillus subtilis; assay: Antibacterial activity against Bacillus subtilis UC564 at 1 to 1000 ug/ml after overnight incubation by disc diffusion method; type: functional; outline: as §2
[12] = test system: Shigella dysenteriae; assay: Antibacterial activity against Shigella dysenteriae isolate 3 at 1 to 1000 ug/ml after overnight incubation by disc diffusion method; type: functional
[13] = test system: Enterococcus faecalis; assay: Antibacterial activity against Enterococcus faecalis isolate 29212 at 1 to 1000 ug/ml after overnight incubation by disc diffusion method; type: functional; outline: as §2
[14] = test system: Shigella flexneri; assay: Antibacterial activity against Shigella flexneri DN13 at 1 to 1000 ug/ml after overnight incubation by disc diffusion method; type: functional; outline: as §2
[15] = test system: Salmonella typhi; assay: Antibacterial activity against Salmonella typhi DIRW at 1 to 1000 ug/ml after overnight incubation by disc diffusion method; type: functional; settings: Salmonella enterica subsp. enterica serovar Typhi
[16] = test system: Vibrio parahaemolyticus; assay: Antibacterial activity against Vibrio parahaemolyticus isolate 72016 at 1 to 1000 ug/ml after overnight incubation by disc diffusion method; type: functional; outline: as §2
[17] = test system: Micrococcus luteus; assay: Antibacterial activity against Micrococcus luteus AGD1 at 1 to 1000 ug/ml after overnight incubation by disc diffusion method; type: functional; outline: as §2
[18] = test system: Salmonella typhimurium; assay: Antibacterial activity against Salmonella Typhimurium isolate 11 at 1 to 1000 ug/ml after overnight incubation by disc diffusion method; type: functional, organism-based; settings: Salmonella enterica subsp. enterica serovar Typhimurium; outline: as §2
[19] = test system: Staphylococcus aureus; assay: Antibacterial activity against Staphylococcus aureus ATCC 25923 at 10 to 80 ug/ml after overnight incubation by broth dilution method; type: functional, organism-based; outline: as §1
[20] = test system: Bacillus subtilis; assay: Antibacterial activity against Bacillus subtilis UC564 at 10 to 80 ug/ml after overnight incubation by broth dilution method; type: functional, organism-based; outline: as §1
[21] = test system: Escherichia coli; assay: Antibacterial activity against Escherichia coli ATCC 25938; type: functional
Outline: (§3)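 MIC by broth and agar dilution. Broth: 0.1 ml suspension (2 × 10^6 cfu/ml) in Mueller-Hinton broth with test drug at 1–1000 µg/ml, 37 °C overnight. Agar: serial drug dilutions in Mueller-Hinton agar, spot-inoculated with 2 × 10^6 cfu/spot, 37 °C for 24 h. MIC was the lowest concentration with no visible growth. Antibiotic controls were included.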

[22] = test system: Klebsiella pneumoniae; assay: Antibacterial activity against Klebsiella pneumoniae isolate J/1/4; type: functional; outline: as §3
[23] = test system: Staphylococcus aureus; assay: Antibacterial activity against Staphylococcus aureus ATCC 25923; type: functional; outline: as §3
[24] = test system: Pseudomonas aeruginosa; assay: Antibacterial activity against Pseudomonas aeruginosa ATCC 27853; type: functional; outline: as §3
[25] = test system: Vibrio cholerae; assay: Antibacterial activity against Vibrio cholerae isolate 7201; type: functional
[26] = test system: Bacillus subtilis; assay: Antibacterial activity against Bacillus subtilis UC564; type: functional; outline: as §3
[27] = test system: Shigella dysenteriae; assay: Antibacterial activity against Shigella dysenteriae isolate 3; type: functional
[28] = test system: Enterococcus faecalis; assay: Antibacterial activity against Streptococcus faecalis isolate 29212; type: functional; outline: as §3
[29] = test system: Shigella flexneri; assay: Antibacterial activity against Shigella flexneri DN13; type: functional; outline: as §3
[30] = test system: Salmonella typhi; assay: Antibacterial activity against Salmonella typhi DIRW; type: functional, Salmonella enterica subsp. enterica serovar Typhi; settings: Salmonella enterica
[31] = test system: Vibrio parahaemolyticus; assay: Antibacterial activity against Vibrio parahaemolyticus isolate 72016; type: functional; outline: as §3
[32] = test system: Micrococcus luteus; assay: Antibacterial activity against Micrococcus luteus AGD1; type: functional; outline: as §3
[33] = test system: Salmonella typhimurium; assay: Antibacterial activity against Salmonella Typhimurium isolate 11; type: functional, Salmonella enterica subsp. enterica serovar Typhimurium; settings: Salmonella enterica; outline: as §3

CCOC(=O)c1c(C(=O)OCC)c2ccc3ccccc3n2c1C(=O)c1ccccc1
Activity [1]: Active
Activity [2]: Active
Activity [3]: Active
Activity [4]: Active
diameter of the inhibition zone (DIZ) [5]: 8.1 mm
diameter of the inhibition zone (DIZ) [6]: 8.6 mm
diameter of the inhibition zone (DIZ) [7]: 10.2 mm
diameter of the inhibition zone (DIZ) [8]: 9.7 mm
diameter of the inhibition zone (DIZ) [9]: 7.7 mm
diameter of the inhibition zone (DIZ) [10]: 7.7 mm
diameter of the inhibition zone (DIZ) [11]: 10 mm
diameter of the inhibition zone (DIZ) [12]: 11.1 mm
diameter of the inhibition zone (DIZ) [13]: inactive
diameter of the inhibition zone (DIZ) [14]: inactive
diameter of the inhibition zone (DIZ) [15]: inactive
diameter of the inhibition zone (DIZ) [16]: 9.3 mm
diameter of the inhibition zone (DIZ) [17]: inactive
diameter of the inhibition zone (DIZ) [18]: inactive
Activity [19]: Active
Activity [20]: Active
MIC [21]: > 500 µg/mL
MIC [22]: 256 µg/mL (≈ 616 µM)
MIC [23]: 64 µg/mL (≈ 154 µM)
MIC [24]: 32 µg/mL (≈ 77 µM)
MIC [25]: 128 µg/mL (≈ 308 µM)
MIC [26]: 16 µg/mL (≈ 38.5 µM)
MIC [27]: 32 µg/mL (≈ 77 µM)
MIC [28]: 500 µg/mL (≈ 1200 µM)
MIC [29]: > 500 µg/mL
MIC [30]: 500 µg/mL (≈ 1200 µM)
MIC [31]: 64 µg/mL (≈ 154 µM)
MIC [32]: 500 µg/mL (≈ 1200 µM)
MIC [33]: > 500 µg/mL

N#Cc1cc2ccccn2c1C(=O)c1ccccc1
Activity [1]: Active
Activity [2]: Active
Activity [3]: Active
Activity [4]: Active
diameter of the inhibition zone (DIZ) [5]: inactive
diameter of the inhibition zone (DIZ) [6]: 8.9 mm
diameter of the inhibition zone (DIZ) [7]: 12.1 mm
diameter of the inhibition zone (DIZ) [8]: inactive
diameter of the inhibition zone (DIZ) [9]: 10 mm
diameter of the inhibition zone (DIZ) [10]: 10 mm
diameter of the inhibition zone (DIZ) [11]: 9.7 mm
diameter of the inhibition zone (DIZ) [12]: 9 mm
diameter of the inhibition zone (DIZ) [13]: inactive
diameter of the inhibition zone (DIZ) [14]: inactive
diameter of the inhibition zone (DIZ) [15]: inactive
diameter of the inhibition zone (DIZ) [16]: 7.5 mm
diameter of the inhibition zone (DIZ) [17]: 7.5 mm
diameter of the inhibition zone (DIZ) [18]: inactive
Activity [19]: Active
Activity [20]: Active
MIC [21]: > 500 µg/mL
MIC [22]: 64 µg/mL (≈ 260 µM)
MIC [23]: 32 µg/mL (≈ 130 µM)
MIC [24]: > 500 µg/mL
MIC [25]: 16 µg/mL (≈ 65 µM)
MIC [26]: 16 µg/mL (≈ 65 µM)
MIC [27]: 128 µg/mL (≈ 520 µM)
MIC [28]: 500 µg/mL (≈ 2030 µM)
MIC [29]: 500 µg/mL (≈ 2030 µM)
MIC [30]: 500 µg/mL (≈ 2030 µM)
MIC [31]: 256 µg/mL (≈ 1040 µM)
MIC [32]: 256 µg/mL (≈ 1040 µM)
MIC [33]: 500 µg/mL (≈ 2030 µM)
